# Laboratory results as given in ChEMBL document CHEMBL1135463 (J Med Chem, 2002).
# The source made the active and inactive calls. No cut-off for these calls is given here.
# How the values were obtained:
# BXPC-3 [1] = assay: Cell growth inhibition against pancreatic BXPC-3 cells, 50% reduction in the net protein increase; type: functional; settings: Homo sapiens
# In short: (§1)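 Human tumour lines kept in 5% FBS/RPMI-1640, plated and incubated 24 h before compound dilutions were added. Exposure 48 h, then TCA fixation, washing and sulforhodamine B staining, with optical density read on a plate reader. GI50 is the concentration giving a 50% reduction in net protein increase, calculated from the OD data.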
# DU-145 [2] = assay: Cell growth inhibition of prostate DU-145 cells, expressed as 50% reduction in the net protein increase; type: functional; settings: Homo sapiens; in short: as §1
# KM-20L2 [3] = assay: Cell growth inhibition of colon KM20L2 cells, expressed as 50% reduction in the net protein increase; type: functional; settings: Homo sapiens; in short: as §1
# NCI-H460 = assay: Cell growth inhibition of lung-NSC NCI-H460 cells, expressed as 50% reduction in the net protein increase; type: functional; settings: Homo sapiens; in short: as §1
# P388 [4] = assay: Evaluated for cell growth inhibition of the mouse leukemia P388 cells in 10% horse serum/Fisher media; type: functional; settings: read-out: ED50 (the source's name)
# In short: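 Murine P388 leukaemia cells grown in 10% horse serum/Fisher medium, incubated 24 h, then compound dilutions added. After 48 h, cells counted on a Coulter Z1 particle counter and the ED50 for growth inhibition calculated.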
# SF-268 [5] = assay: Cell growth inhibition of central nervous system (CNS) SF-268 cells, expressed as 50% reduction in the net protein increase; type: functional; settings: Homo sapiens; in short: as §1
# BXPC-3 [6] = assay: In vitro growth inhibition of BXPC-3 (human pancreatic adenocarcinoma) cell line.; type: functional
# DU-145 [7] = assay: In vitro growth inhibition of DU-145 (human prostate carcinoma) cell line.; type: functional
# KM-20L2 [8] = assay: In vitro growth inhibition of KM20L2 cell line.; type: functional; settings: Homo sapiens
# [9] = In vitro growth inhibition of NCI-H460 (human non-small cell lung carcinoma) cell line.; type: functional
# P388 [10] = assay: In vitro inhibition of P388 (murine leukemia) cell proliferation.; type: functional; settings: Mus musculus, read-out: ED50 (the source's name)
# MCF7 = assay: Cell growth inhibition of breast MCF-7 cells, expressed as 50% reduction in the net protein increase; type: functional; settings: Homo sapiens
# SF-268 (Homo sapiens) = assay: The concentration causing 50% reduction in the net protein increase (cell growth inhibition, GI50) against central nervous system (CNS) SF-268 cells
# Neisseria gonorrhoeae = assay: The minimum inhibitory concentration (MIC) that inhibits all visible growth of the Neisseria gonorrhoeae (bacteria); type: functional
# In short: (§2)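 Broth microdilution following NCCLS reference methods (M7-A4 for aerobic bacteria, the yeast broth dilution standard for fungi). MIC is the lowest compound concentration giving optically clear wells, with no visible growth of the test organism.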
# SF-268 [11] = assay: In vitro growth inhibition of central nervous system SF-268 cell line.; type: functional; settings: Homo sapiens
# Streptococcus pneumoniae [12] = assay: The minimum inhibitory concentration (MIC) that inhibits all visible growth of the Streptococcus pneumoniae (bacteria); type: functional; in short: as §2
# Candida albicans [13] = assay: The minimum inhibitory concentration (MIC) that inhibits all visible growth of the Candida albicans (fungus) at 64 ug/mL; NI is no inhibition; type: functional, organism-based; in short: as §2
# Cryptococcus neoformans [14] = assay: Minimum inhibitory concentration (MIC) that inhibits all visible growth of the Cryptococcus neoformans (fungus) at 64 ug/mL; NI is no inhibition; type: functional, organism-based; in short: as §2
# Enterobacter cloacae = assay: The minimum inhibitory concentration (MIC) that inhibits all visible growth of the Enterobacter cloacae (bacteria) at 64 ug/mL; NI is no inhibition; type: functional, organism-based; in short: as §2
# Enterococcus faecalis [15] = assay: the minimum inhibitory concentration (MIC) that inhibits all visible growth of the Enterococcus faecalis (bacteria) at 64 ug/mL; NI is no inhibition; type: functional, organism-based; in short: as §2
# Escherichia coli = assay: The minimum inhibitory concentration (MIC) that inhibits all visible growth of the Escherichia coli (bacteria) at 64 ug/mL; NI is no inhibition; type: functional, organism-based; in short: as §2
# Enterococcus faecalis [16] = assay: The minimum inhibitory concentration (MIC) that inhibits all visible growth of the Enterococcus faecalis (bacteria) at 64 ug/mL; NI is no inhibition; type: functional, organism-based; in short: as §2
# Micrococcus luteus [17] = assay: the minimum inhibitory concentration (MIC) that inhibits all visible growth of the Micrococcus luteus (bacteria) at 64 ug/mL; NI is no inhibition; type: functional, organism-based; in short: as §2
# Staphylococcus aureus [18] = assay: The minimum inhibitory concentration (MIC) that inhibits all visible growth of the Staphylococcus aureus (bacteria) at 64 ug/mL; NI is no inhibition; type: functional, organism-based; in short: as §2
# [19] = test system: Stenotrophomonas maltophilia; assay: The minimum inhibitory concentration (MIC) that inhibits all visible growth of the Stenotrophomonas maltophilia (bacteria) at 64 ug/mL; NI is no inhibition; type: functional, organism-based; in short: as §2
# Candida albicans [20] = assay: The minimum inhibitory concentration (MIC) that inhibits all visible growth of the Candida albicans (fungus); type: functional; in short: as §2
# Cryptococcus neoformans [21] = assay: Minimum inhibitory concentration (MIC) that inhibits all visible growth of the Cryptococcus neoformans (fungus).; type: functional; in short: as §2
# Enterococcus faecalis [22] = assay: the minimum inhibitory concentration (MIC) that inhibits all visible growth of the Enterococcus faecalis (bacteria); type: functional; in short: as §2
# Micrococcus luteus [23] = assay: the minimum inhibitory concentration (MIC) that inhibits all visible growth of the Micrococcus luteus (bacteria); type: functional; in short: as §2
# Staphylococcus aureus [24] = assay: The minimum inhibitory concentration (MIC) that inhibits all visible growth of the Staphylococcus aureus (bacteria); type: functional; in short: as §2
# Tubulin [25] = biological target: T1, Tubulin (Bos taurus, UniProt Q6B856+Q862L2+Q862F3); assay: (§3) Inhibition of tubulin polymerization reported as IC50; type: functional
# Streptococcus pneumoniae [26] = assay: The minimum inhibitory concentration (MIC) that inhibits all visible growth of the Streptococcus pneumoniae (bacteria) at 64 ug/mL; NI is no inhibition; type: functional, organism-based; in short: as §2
# Tubulin (Bos taurus) [27] = biological target: T2, Tubulin (Bos taurus) (UniProt Q6B856+Q862L2+Q862F3); assay: Inhibition of radiolabeled [3H]colchicine binding to tubulin at a concentration of 2 uM of the compound; type: protein assay
# In short: (§4)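 [3H]colchicine 5.0 µM incubated with tubulin 1.0 µM plus inhibitor at the stated level, 10 min at 37 °C, then colchicine binding measured. Reported as percent inhibition.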
# Tubulin (Bos taurus) [28] = biological target: T2, Tubulin (Bos taurus); assay: Inhibition of radiolabeled [3H]colchicine binding to tubulin at a concentration of 5 uM of the compound; type: protein assay; in short: as §4
# Tubulin [29] = biological target: T1, Tubulin; assay: as §3; type: functional; remark: listed apart in the source
# In short: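 Tubulin at 10 µM with a range of drug concentrations. Extent of assembly read after 20 min at 30 °C. IC50 taken from the concentration needed to halve assembly.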
Structure (SMILES),GI50 (BXPC-3 [6]),GI50 (DU-145 [7]),GI50 (KM-20L2 [8]),GI50 [9],EC50 (P388 [10]),GI50 (MCF7),MIC (Neisseria gonorrhoeae),GI50 (SF-268 [11]),further results
COc1ccc(/C=C\c2cc(OC)c(OC)c(OC)c2)cc1O [COMBRETASTATIN A4],–,–,–,–,–,–,–,–,GI50 (BXPC-3 [1]): 0.39 µg/mL; GI50 (DU-145 [2]): 0.0008 µg/mL; GI50 (KM-20L2 [3]): 0.34 µg/mL; GI50 (NCI-H460): 0.0006 µg/mL; EC50 (P388 [4]): 0.0003 µg/mL; GI50 (SF-268 [5]): > 0.01 µg/mL
COc1cc(/C=C/c2ccc(O)cc2)cc(OC)c1 [PTEROSTILBENE],6.5 µg/mL,2.7 µg/mL,3.4 µg/mL,2.7 µg/mL,4.87 µg/mL,2.3 µg/mL,–,–,GI50 (SF-268 (Homo sapiens)): 4.3 µg/mL
COc1ccc(/C=C\c2cc(O)cc(O)c2)cc1,14.1 µg/mL,10.6 µg/mL,17.7 µg/mL,6.4 µg/mL,2.75 µg/mL,12.7 µg/mL,16 µg/mL,15.6 µg/mL,–
O=C(c1ccc(O)cc1)c1cc(O)cc(O)c1,20.5 µg/mL,15 µg/mL,24.5 µg/mL,25 µg/mL,> 100 µg/mL,30.6 µg/mL,–,22.3 µg/mL,MIC (Streptococcus pneumoniae [12]): 64 µg/mL
COc1cc(OC)cc(C(O)c2ccc(O)cc2)c1 (centres undefined),1.3 µg/mL,5.8 µg/mL,5.3 µg/mL,2.3 µg/mL,> 10 µg/mL,2 µg/mL,4 µg/mL,0.65 µg/mL,MIC (Candida albicans [13]): inactive; MIC (Cryptococcus neoformans [14]): inactive; MIC (Enterobacter cloacae): inactive; MIC (Enterococcus faecalis [15]): inactive; MIC (Escherichia coli): inactive; MIC (Enterococcus faecalis [16]): inactive; MIC (Micrococcus luteus [17]): inactive; MIC (Staphylococcus aureus [18]): inactive; MIC [19]: inactive; MIC (Streptococcus pneumoniae [12]): 16 µg/mL
COc1cc(/C=C\c2ccc(O)cc2)cc(OC)c1,12.6 µg/mL,2.3 µg/mL,11.9 µg/mL,2.8 µg/mL,2.95 µg/mL,3 µg/mL,8 µg/mL,2.2 µg/mL,MIC (Candida albicans [20]): 64 µg/mL; MIC (Cryptococcus neoformans [21]): 16 µg/mL; MIC (Enterococcus faecalis [22]): 32 µg/mL; MIC (Micrococcus luteus [23]): 8 µg/mL; MIC (Staphylococcus aureus [24]): 32 µg/mL; MIC (Streptococcus pneumoniae [12]): 16 µg/mL; IC50 (Tubulin [25]): 29 µM
COc1ccc(C(=O)c2cc(O)cc(O)c2)cc1,21.2 µg/mL,15 µg/mL,24.5 µg/mL,16.6 µg/mL,17.8 µg/mL,21.7 µg/mL,–,24.5 µg/mL,–
COc1ccc(C(=O)c2cc(OC)cc(OC)c2)cc1,–,–,–,–,–,–,32 µg/mL,–,GI50 (BXPC-3 [1]): 0.42 µg/mL; MIC (Candida albicans [13]): inactive; MIC (Cryptococcus neoformans [14]): inactive; GI50 (DU-145 [2]): 1.2 µg/mL; MIC (Enterobacter cloacae): inactive; MIC (Enterococcus faecalis [15]): inactive; MIC (Escherichia coli): inactive; MIC (Enterococcus faecalis [16]): inactive; GI50 (KM-20L2 [3]): 0.42 µg/mL; MIC (Micrococcus luteus [17]): inactive; GI50 (NCI-H460): 0.53 µg/mL; EC50 (P388 [4]): 1.23 µg/mL; GI50 (SF-268 [5]): 0.86 µg/mL; MIC (Staphylococcus aureus [18]): inactive; MIC [19]: inactive; MIC (Streptococcus pneumoniae [26]): inactive; inhibition (Tubulin (Bos taurus) [27]): 47%; inhibition (Tubulin (Bos taurus) [28]): 69%; IC50 (Tubulin [25]): 2.6 µM
COc1cc(/C=C\c2ccc(OP(=O)(OCc3ccccc3)OCc3ccccc3)cc2)cc(OC)c1,5.4 µg/mL,35.6 µg/mL,24.7 µg/mL,10.7 µg/mL,4.45 µg/mL,9 µg/mL,–,38.5 µg/mL,–
COc1ccc(/C=C/c2cc(OC)cc(OC)c2)cc1 [TRISMETHOXYRESVERATROL],0.35 µg/mL,1.5 µg/mL,–,0.62 µg/mL,2.77 µg/mL,–,–,0.56 µg/mL,–
"COc1ccc(/C=C\c2cc(OC)cc(OC)c2)cc1 [8Z-3,4',5-TRIMETHOXYSTILBENE]",–,–,–,–,–,–,–,–,GI50 (BXPC-3 [1]): 0.0034 µg/mL; GI50 (DU-145 [2]): 0.0054 µg/mL; GI50 (NCI-H460): 0.0028 µg/mL; EC50 (P388 [4]): 0.0262 µg/mL; GI50 (SF-268 [5]): 0.0044 µg/mL; IC50 (Tubulin [29]): 1.8 µM; inhibition (Tubulin (Bos taurus) [27]): 88%; inhibition (Tubulin (Bos taurus) [28]): 95%
